Results taken from ChEMBL document CHEMBL5649168, “Discovery of a selective catalytic p300/CBP inhibitor that targets lineage-specific tumours” (Nature, 2017).
pEC50, pIC50: −log10 of the molar value.

Columns and labels:
[1] = biological target: Tyrosine-protein kinase ABL1 (Homo sapiens, UniProt P00519); assay: Inhibition of Abl (unknown origin)
[2] = biological target: Macrophage colony-stimulating factor 1 receptor (Homo sapiens, UniProt P07333); assay: Inhibition of CSF1R (unknown origin)
[3] = biological target: Dual specificity tyrosine-phosphorylation-regulated kinase 1B (Homo sapiens, UniProt Q9Y463); assay: Inhibition of DYRK1B (unknown origin)
Focal adhesion kinase 1 = Focal adhesion kinase 1 (Homo sapiens, UniProt Q05397); assay: Inhibition of FAK (unknown origin)
[4] = biological target: Glycogen synthase kinase-3 beta (Homo sapiens, UniProt P49841); assay: Inhibition of Gsk3beta (unknown origin)
[5] = biological target: Insulin-like growth factor 1 receptor (Homo sapiens, UniProt P08069); assay: Inhibition of IGF1R (unknown origin)
[6] = biological target: Inhibitor of nuclear factor kappa-B kinase subunit epsilon (Homo sapiens, UniProt Q14164); assay: Inhibition of IKKE (unknown origin)
[7] = biological target: Mitogen-activated protein kinase 8 (Homo sapiens, UniProt P45983); assay: Inhibition of JNK1 (unknown origin)
[8] = biological target: Mitogen-activated protein kinase kinase kinase 10 (Homo sapiens, UniProt Q02779); assay: Inhibition of MAP3K10 (unknown origin)
[9] = biological target: Platelet-derived growth factor receptor beta (Homo sapiens, UniProt P09619); assay: Inhibition of PDGFRbeta (unknown origin)
[10] = biological target: Protein kinase C theta type (Homo sapiens, UniProt Q04759); assay: Inhibition of PKCtheta (unknown origin)
[11] = biological target: Rho-associated protein kinase 1 (Homo sapiens, UniProt Q13464); assay: Inhibition of Rock1 (unknown origin)
[12] = biological target: Rho-associated protein kinase 2 (Homo sapiens, UniProt O75116); assay: Inhibition of Rock2 (unknown origin)
[13] = biological target: Tyrosine-protein kinase SYK (Homo sapiens, UniProt P43405); assay: Inhibition of Syk (unknown origin)
[14] = biological target: Serine/threonine-protein kinase TAO2 (Homo sapiens, UniProt Q9UL54); assay: Inhibition of TAOK2 (unknown origin)
[15] = biological target: T1, CREB-binding protein/Histone acetyltransferase p300 (Homo sapiens, UniProt Q09472+Q92793); assay: Inhibition of p300/CBP in human 22Rv1 cells assessed as reduction in H3K27Ac level incubated for 24 hrs by Hoechst 33342 staining based high content microscopy analysis; type: cell-based
Method in brief: (§1)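 Cells received an 8-point half-log dilution series from 10 µM. They were then fixed in 10% formaldehyde (10 min, RT), permeabilised with 0.1% Triton X-100 and blocked with 1% BSA for 1 h. Primary antibodies were applied overnight at 4 °C, followed by Alexa488 anti-rabbit, Alexa555 anti-mouse and Hoechst 33342 for 1 h. Fifteen fields per well were imaged and average mean intensity taken. EC50 came from a sigmoidal fit.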

[16] = biological target: T1, CREB-binding protein/Histone acetyltransferase p300; assay: Inhibition of p300/CBP in human 22Rv1 cells assessed as reduction in H3K9Ac level incubated for 1 hr by Hoechst 33342 staining based high content microscopy analysis; type: cell-based; method in brief: as §1
NCI-H1693 = assay: Antiproliferative activity against human NCI-H1693 cells assessed as inhibition of cell viability incubated for 3 to 5 days by Celltiter-Glo luminescent assay; type: functional, cell-based
NCI-H441 = assay: Antiproliferative activity against human NCI-H441 cells assessed as inhibition of cell viability incubated for 3 to 5 days by Celltiter-Glo luminescent assay; type: functional, cell-based
WM 266-4 = assay: Antiproliferative activity against human WM266-4 cells assessed as inhibition of cell viability incubated for 3 to 5 days by Celltiter-Glo luminescent assay; type: functional, cell-based
MeWo = assay: Antiproliferative activity against human MeWo cells assessed as inhibition of cell viability incubated for 3 to 5 days by Celltiter-Glo luminescent assay; type: functional, cell-based
G-361 = assay: Antiproliferative activity against human G361 cells assessed as inhibition of cell viability incubated for 3 to 5 days by Celltiter-Glo luminescent assay; type: functional, cell-based
Hs 294T = assay: Antiproliferative activity against human Hs294T cells assessed as inhibition of cell viability incubated for 3 to 5 days by Celltiter-Glo luminescent assay; type: functional, cell-based
NCI-H69 = assay: Antiproliferative activity against human NCI-H69 cells assessed as inhibition of cell viability incubated for 3 to 5 days by Celltiter-Glo luminescent assay; type: functional, cell-based
NCI-H1836 = assay: Antiproliferative activity against human NCI-H1836 cells assessed as inhibition of cell viability incubated for 3 to 5 days by Celltiter-Glo luminescent assay; type: functional, cell-based
NCI-H1930 = assay: Antiproliferative activity against human NCI-H1930 cells assessed as inhibition of cell viability incubated for 3 to 5 days by Celltiter-Glo luminescent assay; type: functional, cell-based
DU-4475 = assay: Antiproliferative activity against human DU-4475 cells assessed as inhibition of cell viability incubated for 3 to 5 days by Celltiter-Glo luminescent assay; type: functional, cell-based
HCC1937 = assay: Antiproliferative activity against human HCC1937 cells assessed as inhibition of cell viability incubated for 3 to 5 days by Celltiter-Glo luminescent assay; type: functional, cell-based
Granta-519 = assay: Antiproliferative activity against human Granta-519 cells assessed as inhibition of cell viability incubated for 3 to 5 days by Celltiter-Glo luminescent assay; type: functional, cell-based
JVM-2 = assay: Antiproliferative activity against human JVM-2 cells assessed as inhibition of cell viability incubated for 3 to 5 days by Celltiter-Glo luminescent assay; type: functional, cell-based
KMS-11 = assay: Antiproliferative activity against human KMS-11 cells assessed as inhibition of cell viability incubated for 3 to 5 days by Celltiter-Glo luminescent assay; type: functional, cell-based
OCI-Ly18 = assay: Antiproliferative activity against human OCI-Ly18 cells assessed as inhibition of cell viability incubated for 3 to 5 days by Celltiter-Glo luminescent assay; type: functional, cell-based
RCK8 = assay: Antiproliferative activity against human RCK8 cells assessed as inhibition of cell viability incubated for 3 to 5 days by Celltiter-Glo luminescent assay; type: functional, cell-based
U-2973 = assay: Antiproliferative activity against human U-2973 cells assessed as inhibition of cell viability incubated for 3 to 5 days by Celltiter-Glo luminescent assay; type: functional, cell-based
SU-DHL-5 = assay: Antiproliferative activity against human SuDHL5 cells assessed as inhibition of cell viability incubated for 3 to 5 days by Celltiter-Glo luminescent assay; type: functional, cell-based
OCI-Ly1 = assay: Antiproliferative activity against human OCI-Ly1 cells assessed as inhibition of cell viability incubated for 3 to 5 days by Celltiter-Glo luminescent assay; type: functional, cell-based
SKM-1 = assay: Antiproliferative activity against human SKM-1 cells assessed as inhibition of cell viability incubated for 3 to 5 days by Celltiter-Glo luminescent assay; type: functional, cell-based
HL-60 = assay: Antiproliferative activity against human HL-60 cells assessed as inhibition of cell viability incubated for 3 to 5 days by Celltiter-Glo luminescent assay; type: functional, cell-based
K562 = assay: Antiproliferative activity against human K562 cells assessed as inhibition of cell viability incubated for 3 to 5 days by Celltiter-Glo luminescent assay; type: functional, cell-based
[17] = Tmax in CB17 SCID mouse xenografted with LuCaP-77 CR cell at 100 mg/kg, ip administered for 7 days; type: ADME, organism-based; conditions: in vivo, time 7 day

T1 sequence (Q09472 whole entry, looked up): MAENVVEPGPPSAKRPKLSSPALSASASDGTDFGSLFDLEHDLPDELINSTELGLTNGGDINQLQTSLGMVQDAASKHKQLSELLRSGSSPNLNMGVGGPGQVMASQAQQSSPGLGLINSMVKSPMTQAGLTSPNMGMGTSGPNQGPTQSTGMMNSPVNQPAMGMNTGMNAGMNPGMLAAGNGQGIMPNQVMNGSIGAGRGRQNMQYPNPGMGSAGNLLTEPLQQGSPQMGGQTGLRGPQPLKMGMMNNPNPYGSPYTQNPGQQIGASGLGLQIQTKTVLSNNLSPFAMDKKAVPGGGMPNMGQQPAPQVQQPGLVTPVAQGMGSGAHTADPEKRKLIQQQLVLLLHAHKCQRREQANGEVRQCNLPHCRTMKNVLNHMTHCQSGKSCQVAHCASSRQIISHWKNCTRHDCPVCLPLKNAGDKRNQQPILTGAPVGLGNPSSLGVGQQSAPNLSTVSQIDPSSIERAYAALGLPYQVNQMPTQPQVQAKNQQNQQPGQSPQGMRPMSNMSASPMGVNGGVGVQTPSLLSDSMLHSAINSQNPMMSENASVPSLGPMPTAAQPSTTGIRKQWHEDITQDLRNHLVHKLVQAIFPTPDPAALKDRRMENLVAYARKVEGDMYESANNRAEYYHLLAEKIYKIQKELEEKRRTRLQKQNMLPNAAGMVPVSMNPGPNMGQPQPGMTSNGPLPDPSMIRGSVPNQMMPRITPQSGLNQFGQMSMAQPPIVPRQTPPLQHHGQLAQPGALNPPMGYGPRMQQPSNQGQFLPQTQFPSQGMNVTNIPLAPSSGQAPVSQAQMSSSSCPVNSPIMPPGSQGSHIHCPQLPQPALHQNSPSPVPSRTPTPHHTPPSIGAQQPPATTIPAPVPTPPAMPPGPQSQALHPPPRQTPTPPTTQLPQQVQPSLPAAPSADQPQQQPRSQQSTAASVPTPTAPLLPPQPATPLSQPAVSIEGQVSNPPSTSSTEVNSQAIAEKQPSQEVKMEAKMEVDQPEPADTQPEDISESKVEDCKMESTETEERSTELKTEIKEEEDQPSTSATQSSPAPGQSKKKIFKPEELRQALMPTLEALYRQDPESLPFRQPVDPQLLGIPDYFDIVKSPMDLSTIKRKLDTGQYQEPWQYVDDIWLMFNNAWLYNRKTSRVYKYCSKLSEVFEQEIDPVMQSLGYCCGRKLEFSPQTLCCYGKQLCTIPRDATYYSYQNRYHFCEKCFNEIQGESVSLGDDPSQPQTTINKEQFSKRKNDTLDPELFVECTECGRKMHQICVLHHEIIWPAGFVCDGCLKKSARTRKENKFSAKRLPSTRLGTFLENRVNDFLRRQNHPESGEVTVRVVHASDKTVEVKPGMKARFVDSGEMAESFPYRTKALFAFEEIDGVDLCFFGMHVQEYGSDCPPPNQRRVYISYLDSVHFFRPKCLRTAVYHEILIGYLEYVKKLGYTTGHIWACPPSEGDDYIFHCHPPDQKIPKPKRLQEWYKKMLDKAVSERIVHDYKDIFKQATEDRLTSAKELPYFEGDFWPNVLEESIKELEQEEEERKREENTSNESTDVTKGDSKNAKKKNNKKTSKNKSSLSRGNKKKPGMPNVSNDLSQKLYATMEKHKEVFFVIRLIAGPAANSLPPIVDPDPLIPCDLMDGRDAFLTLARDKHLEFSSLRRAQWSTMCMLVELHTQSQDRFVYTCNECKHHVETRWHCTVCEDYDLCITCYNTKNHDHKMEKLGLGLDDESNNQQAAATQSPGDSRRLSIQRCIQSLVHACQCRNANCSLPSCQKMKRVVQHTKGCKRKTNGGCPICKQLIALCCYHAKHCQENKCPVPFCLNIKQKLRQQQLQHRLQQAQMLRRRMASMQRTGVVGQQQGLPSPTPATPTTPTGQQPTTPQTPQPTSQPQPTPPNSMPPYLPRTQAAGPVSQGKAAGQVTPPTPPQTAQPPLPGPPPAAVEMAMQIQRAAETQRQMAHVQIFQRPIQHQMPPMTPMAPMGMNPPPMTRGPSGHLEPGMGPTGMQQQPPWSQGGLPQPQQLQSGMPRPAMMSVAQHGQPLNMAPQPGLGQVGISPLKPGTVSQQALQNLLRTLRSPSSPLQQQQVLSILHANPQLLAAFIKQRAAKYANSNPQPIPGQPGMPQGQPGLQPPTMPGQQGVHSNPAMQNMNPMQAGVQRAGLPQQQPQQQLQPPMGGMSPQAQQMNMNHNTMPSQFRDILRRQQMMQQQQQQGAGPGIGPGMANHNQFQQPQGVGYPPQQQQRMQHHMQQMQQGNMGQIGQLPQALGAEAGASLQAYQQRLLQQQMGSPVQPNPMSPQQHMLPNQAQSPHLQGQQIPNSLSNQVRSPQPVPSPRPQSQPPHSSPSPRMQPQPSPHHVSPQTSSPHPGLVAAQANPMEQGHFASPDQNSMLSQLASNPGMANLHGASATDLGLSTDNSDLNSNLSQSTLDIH
T1 sequence (Q92793 whole entry, looked up): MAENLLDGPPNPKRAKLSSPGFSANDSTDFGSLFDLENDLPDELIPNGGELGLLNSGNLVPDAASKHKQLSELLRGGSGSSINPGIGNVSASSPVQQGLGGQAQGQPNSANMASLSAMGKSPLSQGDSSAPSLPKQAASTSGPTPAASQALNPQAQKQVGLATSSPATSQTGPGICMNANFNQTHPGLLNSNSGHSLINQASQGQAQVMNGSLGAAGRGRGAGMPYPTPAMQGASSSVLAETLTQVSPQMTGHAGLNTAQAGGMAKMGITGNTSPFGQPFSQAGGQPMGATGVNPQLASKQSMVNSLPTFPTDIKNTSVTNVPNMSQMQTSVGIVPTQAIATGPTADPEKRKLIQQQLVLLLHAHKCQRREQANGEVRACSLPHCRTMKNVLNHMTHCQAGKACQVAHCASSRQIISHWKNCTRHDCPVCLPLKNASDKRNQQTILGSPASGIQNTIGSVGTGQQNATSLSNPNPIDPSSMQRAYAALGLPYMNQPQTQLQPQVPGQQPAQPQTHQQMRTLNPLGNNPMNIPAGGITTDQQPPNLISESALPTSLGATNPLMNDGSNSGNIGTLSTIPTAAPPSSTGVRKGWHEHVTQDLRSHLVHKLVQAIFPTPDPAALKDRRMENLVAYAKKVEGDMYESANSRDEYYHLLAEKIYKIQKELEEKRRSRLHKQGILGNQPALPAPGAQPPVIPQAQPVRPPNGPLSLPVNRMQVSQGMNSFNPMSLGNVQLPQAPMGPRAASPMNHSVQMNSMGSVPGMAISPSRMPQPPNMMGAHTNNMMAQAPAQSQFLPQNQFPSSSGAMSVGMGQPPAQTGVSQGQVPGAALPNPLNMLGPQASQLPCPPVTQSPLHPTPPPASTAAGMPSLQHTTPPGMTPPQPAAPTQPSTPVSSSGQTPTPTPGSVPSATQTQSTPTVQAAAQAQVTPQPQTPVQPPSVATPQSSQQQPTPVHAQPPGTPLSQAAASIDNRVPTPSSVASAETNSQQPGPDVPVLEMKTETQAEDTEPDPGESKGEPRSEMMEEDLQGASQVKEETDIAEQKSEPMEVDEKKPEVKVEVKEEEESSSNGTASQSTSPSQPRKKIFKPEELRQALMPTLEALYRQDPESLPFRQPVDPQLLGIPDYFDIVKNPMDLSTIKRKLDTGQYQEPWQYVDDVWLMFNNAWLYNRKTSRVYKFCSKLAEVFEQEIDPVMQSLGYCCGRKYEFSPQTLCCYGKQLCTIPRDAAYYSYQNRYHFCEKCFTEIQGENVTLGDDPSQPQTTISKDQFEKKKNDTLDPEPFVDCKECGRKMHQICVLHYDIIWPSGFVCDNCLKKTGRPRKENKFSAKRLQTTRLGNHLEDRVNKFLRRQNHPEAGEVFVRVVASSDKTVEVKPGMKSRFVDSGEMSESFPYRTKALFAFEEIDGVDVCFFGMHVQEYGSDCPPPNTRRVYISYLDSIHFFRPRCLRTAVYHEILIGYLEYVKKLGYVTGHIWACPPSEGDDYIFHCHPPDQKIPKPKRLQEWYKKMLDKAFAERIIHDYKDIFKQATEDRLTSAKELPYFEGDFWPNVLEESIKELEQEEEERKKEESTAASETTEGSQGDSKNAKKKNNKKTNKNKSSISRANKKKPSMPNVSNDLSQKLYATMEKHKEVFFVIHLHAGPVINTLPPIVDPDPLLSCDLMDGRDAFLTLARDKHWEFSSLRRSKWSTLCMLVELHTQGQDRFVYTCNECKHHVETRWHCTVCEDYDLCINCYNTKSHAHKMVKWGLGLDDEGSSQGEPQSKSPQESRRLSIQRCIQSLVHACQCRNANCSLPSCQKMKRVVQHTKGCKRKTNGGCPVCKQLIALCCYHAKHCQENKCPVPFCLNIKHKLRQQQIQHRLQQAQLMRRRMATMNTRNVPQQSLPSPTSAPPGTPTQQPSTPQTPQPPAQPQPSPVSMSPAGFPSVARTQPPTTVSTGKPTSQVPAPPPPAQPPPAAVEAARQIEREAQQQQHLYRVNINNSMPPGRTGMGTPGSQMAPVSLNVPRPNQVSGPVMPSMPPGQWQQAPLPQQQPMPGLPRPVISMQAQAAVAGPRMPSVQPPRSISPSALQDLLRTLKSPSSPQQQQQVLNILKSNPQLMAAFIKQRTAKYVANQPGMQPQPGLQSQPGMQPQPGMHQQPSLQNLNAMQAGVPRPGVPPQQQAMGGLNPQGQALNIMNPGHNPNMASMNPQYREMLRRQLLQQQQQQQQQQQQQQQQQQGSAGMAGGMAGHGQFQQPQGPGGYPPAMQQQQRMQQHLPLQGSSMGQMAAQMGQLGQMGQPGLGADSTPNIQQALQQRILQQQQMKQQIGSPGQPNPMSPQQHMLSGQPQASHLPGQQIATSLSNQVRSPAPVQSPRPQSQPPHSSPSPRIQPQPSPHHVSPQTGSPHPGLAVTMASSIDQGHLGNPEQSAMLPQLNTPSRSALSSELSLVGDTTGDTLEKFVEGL

CNC(=O)Nc1ccc2c(c1)CC[C@@]21OC(=O)N(CC(=O)N(Cc2ccc(F)cc2)[C@@H](C)C(F)(F)F)C1=O [A-485]
pIC50 [1]: < 5.00 | pIC50 [2]: < 5.00 | pIC50 [3]: < 5.00 | pIC50 (Focal adhesion kinase 1): < 5.00 | pIC50 [4]: < 5.00 | pIC50 [5]: < 5.00 | pIC50 [6]: < 5.00 | pIC50 [7]: < 5.00 | pIC50 [8]: < 5.00 | pIC50 [9]: < 5.00 | pIC50 [10]: < 5.00 | pIC50 [11]: < 5.00 | pIC50 [12]: < 5.00 | pIC50 [13]: < 5.00 | pIC50 [14]: < 5.00 | INH [15]: 0.47 µM | INH [16]: > 10 µM | pEC50 (NCI-H1693): 5.63 | pEC50 (NCI-H441): < 5.00 | pEC50 (WM 266-4): 5.72 | pEC50 (MeWo): 5.61 | pEC50 (G-361): 5.42 | pEC50 (Hs 294T): 5.05 | pEC50 (NCI-H69): < 5.00 | pEC50 (NCI-H1836): < 5.00 | pEC50 (NCI-H1930): < 5.00 | pEC50 (DU-4475): 6.17 | pEC50 (HCC1937): < 5.00 | pEC50 (Granta-519): 5.48 | pEC50 (JVM-2): < 5.00 | pEC50 (KMS-11): 6.62 | pEC50 (OCI-Ly18): 6.49 | pEC50 (RCK8): 6.23 | pEC50 (U-2973): 6.18 | pEC50 (SU-DHL-5): 6.12 | pEC50 (OCI-Ly1): 6.03 | pEC50 (SKM-1): 5.87 | pEC50 (HL-60): < 5.00 | pEC50 (K562): 5.90 | Tmax [17]: 3 h
